From ChEMBL document CHEMBL4680236, “Design, synthesis and structure-activity relationships of novel 15-membered macrolides: Quinolone/quinoline-containing sidechains tethered to the C-6 position of azithromycin acylides” (Eur J Med Chem, 2020)
Converted amounts (≈) assume the structure as drawn.

Experiments:
Type in all cases: functional
Streptococcus pneumoniae [1] = test: Bactericidal activity against MLSB-resistant Streptococcus pneumoniae 07P390 harboring ermB gene assessed as reduction in microbial growth
Procedure, shortened: (§1)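 Bacteria were exposed to 1- to 8-fold their MIC of test sample, then transferred to fresh culture medium without antibacterial compound and incubated for the required time. Colonies were then counted. MBC is the lowest concentration giving a reduction in colony number of >3 Log₁₀.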

Streptococcus pneumoniae [2] = test: Ratio of MBC to MIC against Erythromycin-susceptible Streptococcus pneumoniae ATCC 49619
Streptococcus pneumoniae [3] = test: Antibacterial activity against Erythromycin-susceptible Streptococcus pneumoniae ATCC 49619 assessed as reduction in microbial growth
Streptococcus pyogenes [4] = test: Bactericidal activity against MLSB-resistant Streptococcus pyogenes 12-206 harboring ermA gene; procedure, shortened: as §1
Streptococcus pyogenes [5] = test: Antibacterial activity against MLSB-resistant Streptococcus pyogenes 12-206 harboring ermA gene assessed as reduction in microbial growth
Streptococcus pneumoniae [6] = test: Antibacterial activity against penicillin-susceptible Streptococcus pneumoniae PU09 harboring mef gene assessed as reduction in microbial growth
Staphylococcus aureus [7] = test: Antibacterial activity against MLSB/methicillin-resistant Staphylococcus aureus 15B196 assessed as reduction in microbial growth
Streptococcus pneumoniae [8] = test: Ratio of MBC to MIC against penicillin-susceptible Streptococcus pneumoniae PU09
Staphylococcus aureus [9] = test: Antibacterial activity against MLSB/methicillin/ciprofloxacin-resistant Staphylococcus aureus PU32 harboring ermA gene assessed as reduction in microbial growth
Streptococcus pneumoniae [10] = test: Bactericidal activity against penicillin-susceptible Streptococcus pneumoniae PU09 harboring mef gene; procedure, shortened: as §1
Staphylococcus aureus [11] = test: Bactericidal activity against MLSB/methicillin-resistant Staphylococcus aureus 15B196; procedure, shortened: as §1
Haemophilus influenzae [12] = test: Ratio of MBC to MIC against azithromycin-susceptible Haemophilus influenzae ATCC 49247
Haemophilus influenzae [13] = test: Antibacterial activity against azithromycin-susceptible Haemophilus influenzae ATCC 49247 assessed as reduction in microbial growth
Streptococcus pneumoniae [14] = test: Antibacterial activity against MLSB-resistant Streptococcus pneumoniae 07P390 harboring ermB gene assessed as reduction in microbial growth
Streptococcus pyogenes [15] = test: Ratio of MBC to MIC against MLSB-resistant Streptococcus pyogenes 12-206 harboring ermA gene
Staphylococcus aureus [16] = test: Ratio of MBC to MIC against MLSB/methicillin/ciprofloxacin-resistant Staphylococcus aureus PU32 harboring ermA gene
Staphylococcus aureus [17] = test: Bactericidal activity against MLSB/methicillin/ciprofloxacin-resistant Staphylococcus aureus PU32 harboring ermA gene; procedure, shortened: as §1
Haemophilus influenzae [18] = test: Bactericidal activity against azithromycin-susceptible Haemophilus influenzae ATCC 49247
Procedure, shortened: (§2)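 Bacteria were exposed to 1- to 8-fold MIC of the sample, then transferred to fresh medium without antibacterial. After further incubation, colonies were counted. MBC was taken as the lowest concentration giving a >3 log10 reduction in colony number.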

Streptococcus pneumoniae [19] = test: Bactericidal activity against Erythromycin-susceptible Streptococcus pneumoniae ATCC 49619; procedure, shortened: as §2

Row | Structure (SMILES) | MBC (Streptococcus pneumoniae [1]) [µg/mL] | Ratio (Streptococcus pneumoniae [2]) | MIC (Streptococcus pneumoniae [3]) [µg/mL] | MBC (Streptococcus pyogenes [4]) [µg/mL] | MIC (Streptococcus pyogenes [5]) [µg/mL] | MIC (Streptococcus pneumoniae [6]) [µg/mL] | MIC (Staphylococcus aureus [7]) [µg/mL] | Ratio (Streptococcus pneumoniae [8]) | MIC (Staphylococcus aureus [9]) [µg/mL] | MBC (Streptococcus pneumoniae [10]) [µg/mL] | MBC (Staphylococcus aureus [11]) [µg/mL] | Ratio (Haemophilus influenzae [12]) | MIC (Haemophilus influenzae [13]) [µg/mL] | MIC (Streptococcus pneumoniae [14]) [µg/mL] | Ratio (Streptococcus pyogenes [15]) | Ratio (Staphylococcus aureus [16]) | MBC (Staphylococcus aureus [17]) [µg/mL] | MBC (Haemophilus influenzae [18]) [µg/mL] | MBC (Streptococcus pneumoniae [19]) [µg/mL]
1 | CC[C@H]1OC(=O)[C@H](C)[C@@H](OC(=O)Cc2cccnc2)[C@H](C)[C@@H](O[C@@H]2O[C@H](C)C[C@H](N(C)C)[C@H]2O)[C@](C)(OC(=O)CCNCCC#Cc2ccc3c(c2)c(=O)c(C(N)=O)cn3C2CC2)C[C@@H](C)CN(C)[C@H](C)[C@H]2OC(=O)O[C@@]21C | 128 | 2 | 1 | 64 (≈ 59 µM) | 32 | 4 | > 256 | 2 | 64 | 8 (≈ 7.37 µM) | > 256 | 1 | 64 | 64 | 2 | >4 | > 256 | 64 (≈ 59 µM) | 2 (≈ 1.84 µM)
2 | CC[C@H]1OC(=O)[C@H](C)[C@@H](OC(=O)Cc2ccccn2)[C@H](C)[C@@H](O[C@@H]2O[C@H](C)C[C@H](N(C)C)[C@H]2O)[C@](C)(OC(=O)CCNCCC#Cc2ccc3[nH]ccc(=O)c3c2)C[C@@H](C)CN(C)[C@H](C)[C@@H](O)[C@]1(C)O | > 256 | 1 | 0.25 | > 16 | 2 | 2 | > 256 | 2 | 16 | 4 (≈ 4.1 µM) | > 256 | 2 | 64 | 256 | >8 | >8 | > 128 | 128 (≈ 131 µM) | 0.25 (≈ 0.256 µM)
3 | CC[C@H]1OC(=O)[C@H](C)[C@@H](OC(=O)Cc2ccccn2)[C@H](C)[C@@H](O[C@@H]2O[C@H](C)C[C@H](N(C)C)[C@H]2O)[C@](C)(OC(=O)CCN2CCN(c3cc4c(cc3F)c(=O)c(C(N)=O)cn4CC)CC2)C[C@@H](C)CN(C)[C@H](C)[C@@H](O)[C@]1(C)O | 128 | 2 | 0.5 | 128 (≈ 118 µM) | 16 | 4 | 128 | 2 | 128 | 8 (≈ 7.39 µM) | 128 (≈ 118 µM) | 1 | 4 | 64 | 8 | – | > 256 | 4 (≈ 3.7 µM) | 1 (≈ 0.924 µM)
4 | CC[C@H]1OC(=O)[C@H](C)[C@@H](OC(=O)Cc2ccccn2)[C@H](C)[C@@H](O[C@@H]2O[C@H](C)C[C@H](N(C)C)[C@H]2O)[C@](C)(OC(=O)CCNCCC#Cc2ccc3c(c2)c(=O)c(C(N)=O)cn3CC)C[C@@H](C)CN(C)[C@H](C)[C@@H](O)[C@]1(C)O | > 256 | 4 | 0.12 | > 64 | 8 | 2 | > 256 | 1 | 32 | 2 (≈ 1.91 µM) | > 256 | 1 | 16 | 256 | >8 | >8 | > 256 | 16 (≈ 15.3 µM) | 0.5 (≈ 0.477 µM)
5 | CC[C@H]1OC(=O)[C@H](C)[C@@H](OC(=O)Cc2ccccn2)[C@H](C)[C@@H](O[C@@H]2O[C@H](C)C[C@H](N(C)C)[C@H]2O)[C@](C)(OC(=O)CCN2CCN(c3nc4c(cc3F)c(=O)c(C(N)=O)cn4CC)CC2)C[C@@H](C)CN(C)[C@H](C)[C@@H](O)[C@]1(C)O | 128 | 2 | 0.5 | > 128 | 16 | 2 | 256 | 2 | 32 | 4 (≈ 3.69 µM) | > 256 | 1 | 8 | 64 | >8 | >8 | > 256 | 8 (≈ 7.38 µM) | 1 (≈ 0.923 µM)
6 | CC[C@H]1OC(=O)[C@H](C)[C@@H](OC(=O)Cc2ccccn2)[C@H](C)[C@@H](O[C@@H]2O[C@H](C)C[C@H](N(C)C)[C@H]2O)[C@](C)(OC(=O)CCNCCC#Cc2ccc3c(c2)c(=O)c(C(N)=O)cn3C)C[C@@H](C)CN(C)[C@H](C)[C@@H](O)[C@]1(C)O | > 256 | 2 | 0.25 | > 64 | 8 | 2 | > 256 | 2 | 16 | 4 (≈ 3.87 µM) | > 256 | 2 | 32 | 256 | >8 | >8 | > 128 | 64 (≈ 61.9 µM) | 0.5 (≈ 0.484 µM)
7 | CC[C@H]1OC(=O)[C@H](C)[C@@H](OC(=O)Cc2ccccn2)[C@H](C)[C@@H](O[C@@H]2O[C@H](C)C[C@H](N(C)C)[C@H]2O)[C@](C)(OC(=O)CCNCCC#Cc2ccc3c(c2)c(=O)c(C(=O)O)cn3C2CC2)C[C@@H](C)CN(C)[C@H](C)[C@H]2OC(=O)O[C@@]21C | 64 | 1 | 1 | 64 (≈ 58.9 µM) | 32 | 4 | > 256 | 2 | 64 | 8 (≈ 7.36 µM) | > 256 | 2 | 64 | 64 | 2 | >4 | > 256 | 128 (≈ 118 µM) | 1 (≈ 0.921 µM)
8 | CC[C@H]1OC(=O)[C@H](C)[C@@H](OC(=O)Cc2ccccn2)[C@H](C)[C@@H](O[C@@H]2O[C@H](C)C[C@H](N(C)C)[C@H]2O)[C@](C)(OC(=O)CCNCCC#Cc2ccc3c(c2)c(=O)c(C(=O)NC)cn3C2CC2)C[C@@H](C)CN(C)[C@H](C)[C@@H](O)[C@]1(C)O | 256 | 2 | 0.5 | 128 (≈ 119 µM) | 32 | 4 | > 256 | 2 | > 256 | 8 (≈ 7.45 µM) | > 256 | 2 | 64 | 256 | 4 | – | > 256 | 128 (≈ 119 µM) | 1 (≈ 0.932 µM)
9 | CC[C@H]1OC(=O)[C@H](C)[C@@H](OC(=O)Cc2ccccn2)[C@H](C)[C@@H](O[C@@H]2O[C@H](C)C[C@H](N(C)C)[C@H]2O)[C@](C)(OC(=O)CCN2CCN(c3cc4c(cc3F)c(=O)c(C(=O)O)cn4C3CC3)CC2)C[C@@H](C)CN(C)[C@H](C)[C@H]2OC(=O)O[C@@]21C | > 256 | 4 | 4 | > 256 | 64 | 4 | > 256 | 4 | > 256 | 16 (≈ 14.3 µM) | > 256 | 2 | 8 | > 256 | >8 | – | > 256 | 16 (≈ 14.3 µM) | 16 (≈ 14.3 µM)
10 | CC[C@H]1OC(=O)[C@H](C)[C@@H](OC(=O)Cc2ccccn2)[C@H](C)[C@@H](O[C@@H]2O[C@H](C)C[C@H](N(C)C)[C@H]2O)[C@](C)(OC(=O)CCNCCC#Cc2ccc3c(c2)c(=O)c(C(N)=O)cn3C2CC2)C[C@@H](C)CN(C)[C@H](C)[C@@H](O)[C@]1(C)O | > 256 | 1 | 0.5 | 128 (≈ 121 µM) | 32 | 4 | > 256 | 1 | 128 | 4 (≈ 3.78 µM) | > 256 | 1 | 64 | 256 | 4 | – | > 256 | 64 (≈ 60.4 µM) | 0.5 (≈ 0.472 µM)
11 | CC[C@H]1OC(=O)[C@H](C)[C@@H](OC(=O)Cc2ccccn2)[C@H](C)[C@@H](O[C@@H]2O[C@H](C)C[C@H](N(C)C)[C@H]2O)[C@](C)(OC(=O)CCN2CCN(c3cc4c(cc3F)c(=O)c(C(N)=O)cn4C3CC3)CC2)C[C@@H](C)CN(C)[C@H](C)[C@@H](O)[C@]1(C)O | 128 | 2 | 0.25 | 128 (≈ 117 µM) | 16 | 4 | > 256 | 1 | 128 | 4 (≈ 3.66 µM) | > 256 | 2 | 64 | 128 | 8 | – | > 256 | 128 (≈ 117 µM) | 0.5 (≈ 0.457 µM)
